Consider one compound from ChEMBL document CHEMBL4339195, “Di-aryl Sulfonamide Motif Adds π-Stacking Bulk in Negative Allosteric Modulators of the NMDA Receptor” (ACS Med Chem Lett, 2019).

One assay is filed under the species Homo sapiens. In words: Negative allosteric modulation of human GluA2 R607Q mutant expressed in Xenopus laevis oocytes assessed as inhibition of glutamate-induced current response at 30 uM at -40 mV holding potential by two-electrode voltage clamp method relative to glutamate alone. In kind it is cell-based. A digest of the protocol: (§1)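 Oocyte two-electrode voltage clamp at -40 mV holding. Test compound co-applied with agonist; response given as percent of the mean of control and recovery currents to agonist alone. Agonists: 100 µM glutamate (AMPA, kainate), 100 µM GABA (GABA receptors), 100 µM glycine (glycine receptor), 100 µM serotonin (5-HT3A), 9 µM ATP (P2X), 1 µM acetylcholine (nicotinic).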
A general note: In two-electrode clamp one electrode senses voltage and the other passes current.

In assay [1] the target is T1, Ionotropic glutamate receptor NMDA 1/2D (Rattus norvegicus) (UniProt P35439+Q62645). The experiment in a line: Negative allosteric modulation of recombinant rat GluN1/GluN2D expressed in Xenopus laevis oocytes assessed as inhibition of glutamate/glycine-induced current response at 30 uM at -40 mV holding potential by two-electrode voltage clamp method relative to glutamate/glycine. It is filed as cell-based. To be noted: values are per cent of control. An outline of the steps: (§2)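 Oocytes recorded while the drug is co-applied with a maximally effective 100 µM glutamate plus 30 µM glycine. Response is expressed as percent of the glutamate/glycine control. IC50 comes from a Hill fit to the average composite concentration-response curve. 8-16 oocytes from 2-3 frogs per compound and receptor.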

Assay [2] deals with P2X receptor (Homo sapiens) (UniProt P51575+Q99571+Q9UBL9+O15547+P56373+Q99572+Q93086). The experiment in a line: Negative allosteric modulation of human P2X expressed in Xenopus laevis oocytes assessed as inhibition of ATP-induced current response at 30 uM at -40 mV holding potential by two-electrode voltage clamp method relative to ATP alone. In kind it is cell-based. A digest of the protocol: as §1

Assay [3] has as its target Ionotropic glutamate receptor NMDA 1/2D (Rattus norvegicus, UniProt P35439+Q62645). In words: Negative allosteric modulation of recombinant rat GluN1/GluN2D expressed in Xenopus laevis oocytes assessed as inhibition of glutamate/glycine-induced current response at -40 mV holding potential by two-electrode voltage clamp method. In kind it is cell-based. A digest of the protocol:
as §2

The target in assay [4] is T2, Glutamate NMDA receptor; Grin1/Grin2c (Rattus norvegicus) (UniProt P35439+Q00961). In words: Potency index, ratio of NP11999 IC50 to test compound IC50 for negative allosteric modulation of recombinant rat GluN1/GluN2C expressed in Xenopus laevis oocytes assessed as inhibition of glutamate/glycine-induced current response. It is filed as cell-based.
Assay [5] has as its target T1, Ionotropic glutamate receptor NMDA 1/2D (Rattus norvegicus). In words: Potency index, ratio of NP11999 IC50 to test compound IC50 for negative allosteric modulation of recombinant rat GluN1/GluN2D expressed in Xenopus laevis oocytes assessed as inhibition of glutamate/glycine-induced current response. In kind it is cell-based.
The species named for assay [6] is Rattus norvegicus. The experiment in a line: Negative allosteric modulation of rat GABAA alpha1beta2gamma2S expressed in Xenopus laevis oocytes assessed as inhibition of GABA-induced current response at 30 uM at -40 mV holding potential by two-electrode voltage clamp method relative to GABA alone. In kind it is cell-based. A digest of the protocol: as §1
Assay [7] concerns the target Glutamate NMDA receptor; Grin1/Grin2b (Rattus norvegicus) (UniProt P35439+Q00960). In words: Negative allosteric modulation of recombinant rat GluN1/GluN2B expressed in Xenopus laevis oocytes assessed as inhibition of glutamate/glycine-induced current response at 30 uM at -40 mV holding potential by two-electrode voltage clamp method relative to glutamate/glycine. It is filed as cell-based. An outline of the steps: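 Oocyte voltage clamp at -40 mV. Drug co-applied with 100 µM glutamate plus 30 µM glycine; response given as percent of the average of control and recovery currents to agonist alone.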

The species named for assay [8] is Rattus norvegicus. The experiment in a line: Negative allosteric modulation of rat GABAA rho expressed in Xenopus laevis oocytes assessed as inhibition of GABA-induced current response at 30 uM at -40 mV holding potential by two-electrode voltage clamp method relative to GABA alone. It is filed as cell-based. An outline of the steps:
as §1

For assay [9], the target named is T1, Ionotropic glutamate receptor NMDA 1/2D (Rattus norvegicus). The experiment in a line: Negative allosteric modulation of recombinant rat GluN1/GluN2D expressed in Xenopus laevis oocytes assessed as inhibition of glutamate/glycine-induced current response at saturated concentration at -40 mV holding potential by two-electrode voltage clamp method relative to glutamate/glycine. In kind it is cell-based. A digest of the protocol: (§3)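 Hill fit of the composite concentration-response curve in oocytes, with agonist 100 µM glutamate plus 30 µM glycine. Residual response in saturating compound is either fixed at 0 or fitted. 8-16 oocytes from 2-3 frogs.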

The target of assay [10] is T3, 5-hydroxytryptamine receptor 3A (Rattus norvegicus) (UniProt P35563).
T3 sequence (whole entry): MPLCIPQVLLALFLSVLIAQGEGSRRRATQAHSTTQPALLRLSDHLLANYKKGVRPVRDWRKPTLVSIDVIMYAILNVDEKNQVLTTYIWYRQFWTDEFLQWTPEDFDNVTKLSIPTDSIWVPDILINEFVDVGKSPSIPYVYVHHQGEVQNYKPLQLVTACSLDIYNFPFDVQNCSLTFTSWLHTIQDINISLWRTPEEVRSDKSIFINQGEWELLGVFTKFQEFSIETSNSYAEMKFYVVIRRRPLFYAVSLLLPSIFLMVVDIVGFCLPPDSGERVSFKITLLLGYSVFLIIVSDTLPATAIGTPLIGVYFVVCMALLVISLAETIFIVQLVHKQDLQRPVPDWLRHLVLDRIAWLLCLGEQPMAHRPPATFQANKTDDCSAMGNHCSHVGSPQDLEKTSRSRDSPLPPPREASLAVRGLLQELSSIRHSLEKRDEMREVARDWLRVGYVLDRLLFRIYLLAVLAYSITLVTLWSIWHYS
In words: Negative allosteric modulation of rat 5HT3A expressed in Xenopus laevis oocytes assessed as inhibition of serotonin-induced current response at 30 uM at -40 mV holding potential by two-electrode voltage clamp method relative to serotonin alone. It is filed as cell-based. An outline of the steps: as §1

Assay [11] deals with T2, Glutamate NMDA receptor; Grin1/Grin2c (Rattus norvegicus). In words: Negative allosteric modulation of recombinant rat GluN1/GluN2C expressed in Xenopus laevis oocytes assessed as inhibition of glutamate/glycine-induced current response at 30 uM at -40 mV holding potential by two-electrode voltage clamp method relative to glutamate/glycine. It is filed as cell-based. The settings on record: values are per cent of control. A digest of the protocol: as §2

The target in assay [12] is CHRNA1/CHRNB1/CHRNG/CHRND (Rattus norvegicus) (UniProt P25109+P25108+P25110+P18916). The experiment in a line: Negative allosteric modulation of rat alpha1betagammadelta nACHR expressed in Xenopus laevis oocytes assessed as inhibition of acetylcholine-induced current response at 30 uM at -40 mV holding potential by two-electrode voltage clamp method relative to acetylcholine alone. In kind it is cell-based. An outline of the steps: as §1

For assay [13], the target named is Glutamate NMDA receptor; Grin1/Grin2b (Rattus norvegicus, UniProt P35439+Q00960). The experiment in a line: Negative allosteric modulation of recombinant rat GluN1/GluN2B expressed in Xenopus laevis oocytes assessed as inhibition of glutamate/glycine-induced current response at -40 mV holding potential by two-electrode voltage clamp method. It is filed as cell-based. A digest of the protocol: as §2

Assay [14] concerns the target T2, Glutamate NMDA receptor; Grin1/Grin2c (Rattus norvegicus). In words: Negative allosteric modulation of recombinant rat GluN1/GluN2C expressed in Xenopus laevis oocytes assessed as inhibition of glutamate/glycine-induced current response at saturated concentration at -40 mV holding potential by two-electrode voltage clamp method relative to glutamate/glycine. It is filed as cell-based. A digest of the protocol:
as §3

Assay [15] has as its target Glutamate NMDA receptor; Grin1/Grin2a (Rattus norvegicus) (UniProt P35439+Q00959). The experiment in a line: Negative allosteric modulation of recombinant rat GluN1/GluN2A expressed in Xenopus laevis oocytes assessed as residual glutamate/glycine-induced current response at 30 uM at -40 mV holding potential by two-electrode voltage clamp method relative to glutamate/glycine.

Take `CCN(CC)C(=O)Oc1ccc(C(=O)Nc2cccc(CCNS(=O)(=O)c3ccccc3)c2)cc1`: the inhibition in the assay listed under Homo sapiens amounted to 95%; in assay [2] it was 80%; in the assay filed under Rattus norvegicus [6], 90%; in assay [7], 24%; in the assay filed under Rattus norvegicus [8] it was 98%; in [9], 0%. The values for the inhibition in assay [10], in assay [12] and in [14] were 20%, 27% and 0%, respectively. Moreover, the residual activity was 8.9 to 9% in [1], 9% in assay [11] and 85% in assay [15]. The values for the IC50 in assay [3] and in assay [13] were 1.7 µM and 7.6 µM, respectively. Further, the Ratio IC50 in assay [4] and in assay [5] was less than 6 in each case.

For orientation: inhibition means the change of the read-out against control, counted positive when it falls. By IC50 is commonly meant the concentration that gives 50% inhibition.
